Data from ChEMBL document CHEMBL1123350, “Synthesis and beta-adrenergic receptor blocking potency of 1-(substituted amino)-3-(4-indolyloxy)propan-2-ols” (J Med Chem, 1986).

What was measured:
[1] = Distribution coefficient value of the compound; type: physicochemical; details: octanol/water
How it was run: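 Shake-flask partition between 0.1 M potassium phosphate pH 7.4 and 1-octanol, each phase presaturated with the other. Compound at 0.1–1.0 mg/mL in buffer, shaken 30 min, left 10 min, spun 600g 10 min at room temperature. Aqueous-phase absorbance read before and after partition at a per-compound wavelength. D = (Aorig−Aextr)/(Aextr·f), with f the octanol:buffer volume ratio. Run twice.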

[2] = In vitro for binding affinity against beta adrenergic receptor in rat cortex
How it was run: (§1)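 Male Sprague–Dawley rat cortex or cerebellum membranes, washed in HEPES–EDTA pH 7.5 and resuspended in NaCl–Tris–MgCl2 pH 7.5. Bound ligand collected by filtration and gamma-counted; isoproterenol 25 μM defines nonspecific binding. IC50 and Hill n by nonlinear regression; Ki by Cheng–Prusoff for the eutomer. Run at least twice.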

[3] = In vitro for binding affinity against beta adrenergic receptor in rat cerebellum; type: tissue-based; how it was run: as §1
[4] = organism: Rattus norvegicus; assay: Hill coefficient value assayed against rat beta adrenergic receptor; how it was run: as §1

Row | SMILES | logD [1] | Ki [2] [nM] | Ki [3] [nM] | Hill coefficient [4]
1 | CC(C)NCC(O)COc1cccc2[nH]ccc12 (stereo not given) [PINDOLOL] | -0.3 | 1 | 1 | > 0.9
2 | COc1ccc(CCNCC(O)COc2cccc3[nH]ccc23)cc1OC (stereo not given) | 1.1 | 3 | 7 | > 0.9
3 | OC(CNCCc1ccc(Cl)c(Cl)c1)COc1cccc2[nH]ccc12 (stereo not given) | 2.5 | 6 | 11 | > 0.9
4 | O=[N+]([O-])c1ccc(CCNCC(O)COc2cccc3[nH]ccc23)cc1 (stereo not given) | 1.5 | 5 | 8 | > 0.9
5 | CC(C)(CO)NCC(O)COc1cccc2[nH]ccc12 (stereo not given) | -0.6 | 2 | 2 | > 0.9
6 | Nc1ccc(CCNCC(O)COc2cccc3[nH]ccc23)cc1 (stereo not given) | 0.3 | 25 | 22 | > 0.9
7 | OC(CNCCc1ccc(F)cc1)COc1cccc2[nH]ccc12 (stereo not given) | 2 | 5 | 4 | > 0.9
8 | OC(CNCc1ccc(F)cc1)COc1cccc2[nH]ccc12 (stereo not given) | 1.9 | 125 | 80 | > 0.9
9 | OC(CNCCc1ccccc1)COc1cccc2[nH]ccc12 (stereo not given) | 1.7 | 5 | 4 | > 0.9
10 | OC(CNCc1ccccc1F)COc1cccc2[nH]ccc12 (stereo not given) | 2 | 60 | 45 | > 0.9
